Assay results taken from ChEMBL document CHEMBL1154447, “Synthesis, antimicrobial activity, pharmacophore analysis of some new 2-(substitutedphenyl/benzyl)-5-[(2-benzofuryl)carboxamido]benzoxazoles” (2008).
In brackets after ≈: the same amount, converted by molar mass.

Assays:
Assay type in all cases: functional
Candida albicans [1] = experiment: Antifungal activity against biofilm-positive Candida albicans isolate after 48 hrs by twofold serial dilution technique
How it was run: (§1)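 Yeasts were subcultured on SDA at 35 °C for 24-48 h and passaged twice. Broth microdilution followed CLSI M27-A in RPMI-1640 with L-glutamine, MOPS-buffered to pH 7. Inoculum was McFarland 0.5 (10⁶ cfu/ml) diluted to 10⁴ cfu/ml, giving 10³ cfu/ml per well. Incubated at 35 °C in a humid chamber and read at 48 h as the lowest concentration with no macroscopic growth. Triplicate per run.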

Klebsiella pneumoniae [2] = experiment: Antibacterial activity against Klebsiella pneumoniae RSHM 574 after 24 hrs by twofold serial dilution technique
How it was run: (§2)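 Broth microdilution in Mueller-Hinton broth. Isolates were subcultured overnight on MHA at 37 °C and passaged at least twice. McFarland 0.5 cultures […] were diluted to 10⁵ cfu/ml, giving 10⁴ cfu/ml per well, over two-fold compound dilutions. Plates were incubated at 37 °C in a humid chamber for 24 h. MIC was the lowest concentration completely inhibiting macroscopic growth. Triplicate per run.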

Pseudomonas aeruginosa [3] = experiment: Antibacterial activity against Pseudomonas aeruginosa […] after 24 hrs by twofold serial dilution technique; how it was run: as §2
Staphylococcus aureus [4] = experiment: Antibacterial activity against methicillin-resistant Staphylococcus aureus isolate after 24 hrs by twofold serial dilution technique
How it was run: (§3)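 Broth microdilution in Mueller-Hinton broth. Strains were subcultured overnight on MHA at 37 °C and passaged at least twice. McFarland 0.5 cultures […] were diluted to 10⁵ cfu/ml, giving 10⁴ cfu/ml per well, against two-fold dilutions from 1000 to 0.06. Solvent and medium controls were included. Plates were held at 37 °C in a humid chamber for 24 h, in triplicate. MIC is the lowest concentration with no macroscopic growth.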

Klebsiella pneumoniae [5] = experiment: Antibacterial activity against Klebsiella pneumoniae isolate containing extended spectrum beta lactamase after 24 hrs by twofold serial dilution technique; how it was run: as §2
Candida albicans [6] = experiment: Antifungal activity against Candida albicans ATCC 10231 after 48 hrs by twofold serial dilution technique; conditions: ATCC 10231, 48 h; how it was run: as §1
Pichia kudriavzevii = experiment: Antifungal activity against Candida krusei ATCC 6258 after 48 hrs by twofold serial dilution technique; conditions: ATCC 6258, 48 h; how it was run: as §1
Escherichia coli [7] = experiment: Antibacterial activity against Escherichia coli isolate containing extended spectrum beta lactamase after 24 hrs by twofold serial dilution technique; how it was run: as §2
Pseudomonas aeruginosa [8] = experiment: Antibacterial activity against gentamicin-resistant Pseudomonas aeruginosa isolate after 24 hrs by twofold serial dilution technique; how it was run: as §3
Staphylococcus aureus [9] = experiment: Antibacterial activity against Staphylococcus aureus ATCC 25923 after 24 hrs by twofold serial dilution technique; how it was run: as §2
Bacillus subtilis [10] = experiment: Antibacterial activity against Bacillus subtilis ATCC 6633 after 24 hrs by twofold serial dilution technique; how it was run: as §3
Bacillus subtilis [11] = experiment: Antibacterial activity against ceftriaxone-resistant Bacillus subtilis isolate after 24 hrs by twofold serial dilution technique; how it was run: as §3
Escherichia coli [12] = experiment: Antibacterial activity against Escherichia coli ATCC 25922 after 24 hrs by twofold serial dilution technique; how it was run: as §2

| Compound | MIC (Candida albicans [1]) [µg/mL] | MIC (Klebsiella pneumoniae [2]) [µg/mL] | MIC (Pseudomonas aeruginosa [3]) [µg/mL] | MIC (Staphylococcus aureus [4]) [µg/mL] | MIC (Klebsiella pneumoniae [5]) [µg/mL] | MIC (Candida albicans [6]) [µg/mL] | MIC (Pichia kudriavzevii) [µg/mL] | MIC (Escherichia coli [7]) [µg/mL] | MIC (Pseudomonas aeruginosa [8]) [µg/mL] | MIC (Staphylococcus aureus [9]; ATCC 25923, 24 h) [µg/mL] | MIC (Bacillus subtilis [10]; ATCC 6633, 24 h) [µg/mL] | MIC (Bacillus subtilis [11]) [µg/mL] | MIC (Escherichia coli [12]; ATCC 25922, 24 h) [µg/mL] | MIC (Staphylococcus aureus [9]) [µg/mL] | MIC (Bacillus subtilis [10]) [µg/mL] | MIC (Escherichia coli [12]) [µg/mL] |
| --- | --- | --- | --- | --- | --- | --- | --- | --- | --- | --- | --- | --- | --- | --- | --- | --- |
| Cc1ccc(Cc2nc3cc(NC(=O)c4cc5ccccc5o4)ccc3o2)cc1 | 62.5 (≈ 163 µM) | 62.5 (≈ 163 µM) | 62.5 (≈ 163 µM) | 62.5 (≈ 163 µM) | 125 (≈ 327 µM) | 62.5 (≈ 163 µM) | 250 (≈ 654 µM) | 125 (≈ 327 µM) | 125 (≈ 327 µM) | 125 (≈ 327 µM) | 125 (≈ 327 µM) | 125 (≈ 327 µM) | 62.5 (≈ 163 µM) | – | – | – |
| GENTAMICIN | – | 0.24 | 31.2 | 7.8 | 7.8 | – | – | 15.6 | 62.5 | – | – | 0.12 | – | 0.48 | 0.24 | 0.48 |
| O=C(Nc1ccc2oc(Cc3ccccc3)nc2c1)c1cc2ccccc2o1 | 31.2 (≈ 84.8 µM) | 62.5 (≈ 170 µM) | 31.2 (≈ 84.8 µM) | 62.5 (≈ 170 µM) | 62.5 (≈ 170 µM) | 62.5 (≈ 170 µM) | 31.2 (≈ 84.8 µM) | 62.5 (≈ 170 µM) | 62.5 (≈ 170 µM) | 125 (≈ 339 µM) | 125 (≈ 339 µM) | 125 (≈ 339 µM) | 62.5 (≈ 170 µM) | – | – | – |
| OC(Cn1cncn1)(Cn1cncn1)c1ccc(F)cc1F [FLUCONAZOLE] | 0.48 (≈ 1.57 µM) | – | – | – | – | 1.9 (≈ 6.2 µM) | 15.6 (≈ 51 µM) | – | – | – | – | – | – | – | – | – |
| O=C(Nc1ccc2oc(-c3ccccc3Br)nc2c1)c1cc2ccccc2o1 | 62.5 (≈ 144 µM) | 62.5 (≈ 144 µM) | 62.5 (≈ 144 µM) | 31.2 (≈ 72.1 µM) | 125 (≈ 289 µM) | 62.5 (≈ 144 µM) | 250 (≈ 577 µM) | 125 (≈ 289 µM) | 62.5 (≈ 144 µM) | 125 (≈ 289 µM) | 500 (≈ 1150 µM) | 125 (≈ 289 µM) | 62.5 (≈ 144 µM) | – | – | – |
| CC(C)(C)c1ccc(-c2nc3cc(NC(=O)c4cc5ccccc5o4)ccc3o2)cc1 | 62.5 (≈ 152 µM) | 62.5 (≈ 152 µM) | 62.5 (≈ 152 µM) | 62.5 (≈ 152 µM) | 125 (≈ 305 µM) | 62.5 (≈ 152 µM) | 125 (≈ 305 µM) | 125 (≈ 305 µM) | 125 (≈ 305 µM) | 125 (≈ 305 µM) | 125 (≈ 305 µM) | 125 (≈ 305 µM) | 62.5 (≈ 152 µM) | – | – | – |
| CC1(C)S[C@@H]2[C@H](NC(=O)[C@H](N)c3ccccc3)C(=O)N2[C@H]1C(=O)O.O.O.O [AMPICILLIN TRIHYDRATE] | – | 0.48 | > 500 | 1.9 | 15.6 | – | – | > 15.6 | > 500 | 0.48 | 0.48 | 0.48 | 3.9 | – | – | – |
| O=C(Nc1ccc2oc(-c3ccccc3)nc2c1)c1cc2ccccc2o1 | 62.5 (≈ 176 µM) | 62.5 (≈ 176 µM) | 62.5 (≈ 176 µM) | 62.5 (≈ 176 µM) | 125 (≈ 353 µM) | 62.5 (≈ 176 µM) | 62.5 (≈ 176 µM) | 125 (≈ 353 µM) | 62.5 (≈ 176 µM) | 62.5 (≈ 176 µM) | 125 (≈ 353 µM) | 250 (≈ 705 µM) | 62.5 (≈ 176 µM) | – | – | – |
| O=C(Nc1ccc2oc(Cc3ccc(Cl)cc3)nc2c1)c1cc2ccccc2o1 | 62.5 (≈ 155 µM) | 62.5 (≈ 155 µM) | 31.2 (≈ 77.6 µM) | 125 (≈ 310 µM) | 125 (≈ 310 µM) | 62.5 (≈ 155 µM) | 125 (≈ 310 µM) | 125 (≈ 310 µM) | 125 (≈ 310 µM) | 125 (≈ 310 µM) | 125 (≈ 310 µM) | 125 (≈ 310 µM) | 62.5 (≈ 155 µM) | – | – | – |
| CCc1ccc(-c2nc3cc(NC(=O)c4cc5ccccc5o4)ccc3o2)cc1 | 62.5 (≈ 163 µM) | 62.5 (≈ 163 µM) | 62.5 (≈ 163 µM) | 62.5 (≈ 163 µM) | 125 (≈ 327 µM) | 62.5 (≈ 163 µM) | 125 (≈ 327 µM) | 125 (≈ 327 µM) | 62.5 (≈ 163 µM) | 125 (≈ 327 µM) | 500 (≈ 1310 µM) | 125 (≈ 327 µM) | 62.5 (≈ 163 µM) | – | – | – |
| C[C@@H]1[C@H](O)[C@@H](C)/C=C/C=C/C=C/C=C/C=C/C=C/C=C/[C@H](O[C@@H]2O[C@H](C)[C@@H](O)[C@H](N)[C@@H]2O)C[C@@H]2O[C@](O)(C[C@@H](O)C[C@@H](O)[C@H](O)CC[C@@H](O)C[C@@H](O)CC(=O)O[C@H]1C)C[C@H](O)[C@H]2C(=O)O [AMPHOTERICIN B] | 0.24 (≈ 0.26 µM) | – | – | – | – | 0.48 (≈ 0.519 µM) | 1.9 (≈ 2.06 µM) | – | – | – | – | – | – | – | – | – |
| CC1COc2c(N3CCN(C)CC3)c(F)cc3c(=O)c(C(=O)O)cn1c23 (stereo not given) [OFLOXACIN] | – | 0.12 (≈ 0.332 µM) | 62.5 (≈ 173 µM) | 1.9 (≈ 5.26 µM) | 3.9 (≈ 10.8 µM) | – | – | 7.8 (≈ 21.6 µM) | 62.5 (≈ 173 µM) | 0.12 (≈ 0.332 µM) | 0.12 (≈ 0.332 µM) | 3.9 (≈ 10.8 µM) | – | – | – | – |
| O=C(Nc1ccc2oc(Cc3ccc(F)cc3)nc2c1)c1cc2ccccc2o1 | 62.5 (≈ 162 µM) | 62.5 (≈ 162 µM) | 62.5 (≈ 162 µM) | 62.5 (≈ 162 µM) | 125 (≈ 324 µM) | 62.5 (≈ 162 µM) | 250 (≈ 647 µM) | 125 (≈ 324 µM) | 125 (≈ 324 µM) | 125 (≈ 324 µM) | 125 (≈ 324 µM) | 125 (≈ 324 µM) | 62.5 (≈ 162 µM) | – | – | – |
| O=C(Nc1ccc2oc(-c3ccc(F)cc3)nc2c1)c1cc2ccccc2o1 | 62.5 (≈ 168 µM) | 62.5 (≈ 168 µM) | 31.2 (≈ 83.9 µM) | 31.2 (≈ 83.9 µM) | 125 (≈ 336 µM) | 62.5 (≈ 168 µM) | 125 (≈ 336 µM) | 125 (≈ 336 µM) | 62.5 (≈ 168 µM) | 125 (≈ 336 µM) | 500 (≈ 1340 µM) | 125 (≈ 336 µM) | 62.5 (≈ 168 µM) | – | – | – |
| CO[C@H]1/C=C/O[C@@]2(C)Oc3c(C)c(O)c4c(O)c(c(/C=N/N5CCN(C)CC5)c(O)c4c3C2=O)NC(=O)/C(C)=C\C=C\[C@H](C)[C@H](O)[C@@H](C)[C@@H](O)[C@@H](C)[C@H](OC(C)=O)[C@@H]1C [RIFAMPIN] | – | 1.9 (≈ 2.31 µM) | > 500 | 0.9 (≈ 1.09 µM) | 7.8 (≈ 9.48 µM) | – | – | 3.9 (≈ 4.74 µM) | > 500 | 0.06 (≈ 0.0729 µM) | 0.12 (≈ 0.146 µM) | 3.9 (≈ 4.74 µM) | 1.9 (≈ 2.31 µM) | – | – | – |
| O=C(Nc1ccc2oc(Cc3ccc(Br)cc3)nc2c1)c1cc2ccccc2o1 | 62.5 (≈ 140 µM) | 62.5 (≈ 140 µM) | 31.2 (≈ 69.9 µM) | 62.5 (≈ 140 µM) | 62.5 (≈ 140 µM) | 62.5 (≈ 140 µM) | 62.5 (≈ 140 µM) | 125 (≈ 279 µM) | 15.6 (≈ 34.9 µM) | 125 (≈ 279 µM) | 125 (≈ 279 µM) | 125 (≈ 279 µM) | 62.5 (≈ 140 µM) | – | – | – |
